# Legend:
# Type in all cases: functional
# [1] = system: Staphylococcus epidermidis; test: Antimicrobial activity against Staphylococcus epidermidis ATCC 12228 by broth dilution method; conditions: for MIC: Staphylococcus epidermidis, ATCC 12228
# [2] = system: Staphylococcus aureus; test: Antimicrobial activity against Staphylococcus aureus ATCC 29213 by broth dilution method; conditions: for MIC: Staphylococcus aureus, ATCC 29213
# [3] = system: Staphylococcus aureus; test: Bactericidal activity against methicillin-resistant Staphylococcus aureus clinical isolate 264 after 24 hrs; conditions: isolate 264, 24 h
# In short: (§1)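 Bactericidal concentration: 0.1 ml from wells at the MIC dilution and the dilutions on either side was streaked onto tryptic soy agar and incubated 24 h. It was taken as the lowest drug concentration giving no growth (100% killing).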
# [4] = system: Staphylococcus aureus; test: Bactericidal activity against methicillin-resistant Staphylococcus aureus clinical isolate 260 after 24 hrs; conditions: isolate 260, 24 h; in short: as §1
# [5] = system: Staphylococcus aureus; test: Bactericidal activity against methicillin-resistant Staphylococcus aureus clinical isolate 259 after 24 hrs; conditions: isolate 259, 24 h; in short: as §1
# [6] = system: Staphylococcus aureus; test: Bactericidal activity against methicillin-resistant Staphylococcus aureus clinical isolate 257 after 24 hrs; conditions: isolate 257, 24 h; in short: as §1
# [7] = system: Staphylococcus aureus; test: Bactericidal activity against methicillin-resistant Staphylococcus aureus clinical isolate 255 after 24 hrs; conditions: isolate 255, 24 h; in short: as §1
# [8] = system: Staphylococcus aureus; test: Bactericidal activity against methicillin-resistant Staphylococcus aureus clinical isolate 238 after 24 hrs; conditions: isolate 238, 24 h; in short: as §1
# [9] = system: Staphylococcus aureus; test: Bactericidal activity against methicillin-resistant Staphylococcus aureus clinical isolate 237 after 24 hrs; conditions: isolate 237, 24 h; in short: as §1
# [10] = system: Staphylococcus aureus; test: Bactericidal activity against methicillin-resistant Staphylococcus aureus clinical isolate 236 after 24 hrs; conditions: isolate 236, 24 h; in short: as §1
# [11] = system: Staphylococcus aureus; test: Bactericidal activity against methicillin-resistant Staphylococcus aureus clinical isolate 235 after 24 hrs; conditions: isolate 235, 24 h; in short: as §1
# [12] = system: Staphylococcus aureus; test: Bactericidal activity against methicillin-resistant Staphylococcus aureus clinical isolate 232 after 24 hrs; conditions: isolate 232, 24 h; in short: as §1
# [13] = system: Staphylococcus aureus; test: Bactericidal activity against methicillin-resistant Staphylococcus aureus clinical isolate 231 after 24 hrs; conditions: isolate 231, 24 h; in short: as §1
# [14] = system: Staphylococcus aureus; test: Bactericidal activity against methicillin-resistant Staphylococcus aureus clinical isolate 212 after 24 hrs; conditions: isolate 212, 24 h; in short: as §1
# [15] = system: Staphylococcus aureus; test: Bactericidal activity against methicillin-resistant Staphylococcus aureus clinical isolate 178 after 24 hrs; conditions: isolate 178, 24 h; in short: as §1
# [16] = system: Escherichia coli; test: Bactericidal activity against Escherichia coli ATCC 11229 after 24 hrs; conditions: ATCC 11229, 24 h
# In short: (§2)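 MBC: after MIC determination, 0.1 ml from the MIC well and from two dilutions either side streaked on tryptic soy agar, incubated 24 h; MBC taken as lowest concentration giving no growth (100% kill).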
# [17] = system: Staphylococcus epidermidis; test: Bactericidal activity against Staphylococcus epidermidis ATCC 12228 after 24 hrs; conditions: ATCC 12228, 24 h; in short: as §2
# [18] = system: Staphylococcus aureus; test: Bactericidal activity against Staphylococcus aureus ATCC 29213 after 24 hrs; conditions: ATCC 29213, 24 h; in short: as §1
# [19] = system: Candida parapsilosis; test: Antimicrobial activity against Candida parapsilosis ATCC 90030 by broth dilution method; conditions: Lodderomyces parapsilosis
# [20] = system: Nakaseomyces glabratus; test: Antimicrobial activity against Candida glabrata ATCC 18804 by broth dilution method
# [21] = system: Candida albicans; test: Antimicrobial activity against Candida albicans ATCC 22019 by broth dilution method
# [22] = system: Candida tropicalis; test: Antimicrobial activity against Candida tropicalis ATCC 750 by broth dilution method
# [23] = system: Staphylococcus aureus; test: Antimicrobial activity against methicillin-resistant Staphylococcus aureus clinical isolate by broth dilution method; conditions: for MIC50 / MIC90: Staphylococcus aureus
# [24] = system: Staphylococcus aureus; test: Antimicrobial activity against methicillin-resistant Staphylococcus aureus clinical isolate 264 by broth dilution method
# [25] = system: Staphylococcus aureus; test: Antimicrobial activity against methicillin-resistant Staphylococcus aureus clinical isolate 260 by broth dilution method
# [26] = system: Staphylococcus aureus; test: Antimicrobial activity against methicillin-resistant Staphylococcus aureus clinical isolate 257 by broth dilution method
# [27] = system: Staphylococcus aureus; test: Antimicrobial activity against methicillin-resistant Staphylococcus aureus clinical isolate 259 by broth dilution method
# [28] = system: Staphylococcus aureus; test: Antimicrobial activity against methicillin-resistant Staphylococcus aureus clinical isolate 238 by broth dilution method
# [29] = system: Staphylococcus aureus; test: Antimicrobial activity against methicillin-resistant Staphylococcus aureus clinical isolate 255 by broth dilution method
# [30] = system: Staphylococcus aureus; test: Antimicrobial activity against methicillin-resistant Staphylococcus aureus clinical isolate 237 by broth dilution method
# [31] = system: Staphylococcus aureus; test: Antimicrobial activity against methicillin-resistant Staphylococcus aureus clinical isolate 236 by broth dilution method
# [32] = system: Staphylococcus aureus; test: Antimicrobial activity against methicillin-resistant Staphylococcus aureus clinical isolate 235 by broth dilution method
# [33] = system: Staphylococcus aureus; test: Antimicrobial activity against methicillin-resistant Staphylococcus aureus clinical isolate 232 by broth dilution method
# [34] = system: Staphylococcus aureus; test: Antimicrobial activity against methicillin-resistant Staphylococcus aureus clinical isolate 227 by broth dilution method
# [35] = system: Staphylococcus aureus; test: Antimicrobial activity against methicillin-resistant Staphylococcus aureus clinical isolate 231 by broth dilution method
# [36] = system: Staphylococcus aureus; test: Antimicrobial activity against methicillin-resistant Staphylococcus aureus clinical isolate 225 by broth dilution method
# [37] = system: Staphylococcus aureus; test: Antimicrobial activity against methicillin-resistant Staphylococcus aureus clinical isolate 215 by broth dilution method
# [38] = system: Staphylococcus aureus; test: Antimicrobial activity against methicillin-resistant Staphylococcus aureus clinical isolate 218 by broth dilution method
# [39] = system: Staphylococcus aureus; test: Antimicrobial activity against methicillin-resistant Staphylococcus aureus clinical isolate 212 by broth dilution method
# [40] = system: Staphylococcus aureus; test: Antimicrobial activity against methicillin-resistant Staphylococcus aureus clinical isolate 207 by broth dilution method
# [41] = system: Staphylococcus aureus; test: Antimicrobial activity against methicillin-resistant Staphylococcus aureus clinical isolate 205 by broth dilution method
# [42] = system: Staphylococcus aureus; test: Antimicrobial activity against methicillin-resistant Staphylococcus aureus clinical isolate 195 by broth dilution method
# [43] = system: Staphylococcus aureus; test: Antimicrobial activity against methicillin-resistant Staphylococcus aureus clinical isolate 178 by broth dilution method
# [44] = system: Staphylococcus aureus; test: Antimicrobial activity against methicillin-resistant Staphylococcus aureus clinical isolate 176 by broth dilution method
# [45] = system: Pseudomonas aeruginosa; test: Antimicrobial activity against Pseudomonas aeruginosa ATCC 27853 by broth dilution method
# [46] = system: Escherichia coli; test: Antimicrobial activity against Escherichia coli ATCC 11229 by broth dilution method; conditions: for MIC: Escherichia coli, ATCC 11229
# [47] = system: Staphylococcus aureus; test: Bactericidal activity against methicillin-resistant Staphylococcus aureus clinical isolate 176 after 24 hrs; conditions: isolate 176, 24 h; in short: as §1
smiles,measurement,setting,value
CCCCCCCCCCOc1ccc(CNC(CO)(CO)CO)cc1.Cl,-logMIC,[1],5
same,MIC,[1],4 µg/mL
same,-logMIC,[2],4.7
same,MIC,[2],8 µg/mL
same,MBC,[3],2 µg/mL
same,MBC,[4],16 µg/mL
same,MBC,[5],4 µg/mL
same,MBC,[6],8 µg/mL
same,MBC,[7],8 µg/mL
same,MBC,[8],8 µg/mL
same,MBC,[9],16 µg/mL
same,MBC,[10],4 µg/mL
same,MBC,[11],4 µg/mL
same,MBC,[12],32 µg/mL
same,MBC,[13],8 µg/mL
same,MBC,[14],128 µg/mL
same,MBC,[15],128 µg/mL
same,MBC,[16],32 µg/mL
same,MBC,[17],8 µg/mL
same,MBC,[18],8 µg/mL
same,MIC,[19],8 µg/mL
same,MIC,[20],2 µg/mL
same,MIC,[21],4 µg/mL
same,MIC,[22],8 µg/mL
same,-logMIC,[23],4.842
same,MIC50,[23],8 µg/mL
same,MIC90,[23],8 µg/mL
same,MIC,[24],2 µg/mL
same,MIC,[25],8 µg/mL
same,MIC,[26],4 µg/mL
same,MIC,[27],4 µg/mL
same,MIC,[28],8 µg/mL
same,MIC,[29],4 µg/mL
same,MIC,[30],16 µg/mL
same,MIC,[31],4 µg/mL
same,MIC,[32],4 µg/mL
same,MIC,[33],16 µg/mL
same,MIC,[34],4 µg/mL
same,MIC,[35],8 µg/mL
same,MIC,[36],8 µg/mL
same,MIC,[37],4 µg/mL
same,MIC,[38],4 µg/mL
same,MIC,[39],8 µg/mL
same,MIC,[40],8 µg/mL
same,MIC,[41],8 µg/mL
same,MIC,[42],8 µg/mL
same,MIC,[43],8 µg/mL
same,MIC,[44],8 µg/mL
same,MIC,[45],16 µg/mL
same,-logMIC,[46],4.1
same,MIC,[46],32 µg/mL
CCCCCCCCCCCCOc1ccc(CNC(CO)(CO)CO)cc1.Cl,-logMIC,[1],4.73
same,MIC,[1],8 µg/mL
same,MIC,[2],8 µg/mL
same,MBC,[3],8 µg/mL
same,MBC,[4],4 µg/mL
same,MBC,[5],16 µg/mL
same,MBC,[6],16 µg/mL
same,MBC,[7],16 µg/mL
same,MBC,[8],4 µg/mL
same,MBC,[9],4 µg/mL
same,MBC,[10],8 µg/mL
same,MBC,[11],32 µg/mL
same,MBC,[12],16 µg/mL
same,MBC,[13],4 µg/mL
same,MBC,[14],128 µg/mL
same,MBC,[47],128 µg/mL
same,MBC,[17],8 µg/mL
same,MBC,[18],8 µg/mL
same,MIC,[19],4 µg/mL
same,MIC,[20],2 µg/mL
same,MIC,[21],4 µg/mL
same,MIC,[22],8 µg/mL
same,-logMIC,[23],4.842
same,MIC50,[23],4 µg/mL
same,MIC90,[23],8 µg/mL
same,MIC,[24],4 µg/mL
same,MIC,[25],4 µg/mL
same,MIC,[26],16 µg/mL
same,MIC,[27],4 µg/mL
same,MIC,[28],4 µg/mL
same,MIC,[29],4 µg/mL
same,MIC,[30],4 µg/mL
same,MIC,[31],4 µg/mL
same,MIC,[32],4 µg/mL
same,MIC,[33],8 µg/mL
same,MIC,[34],4 µg/mL
same,MIC,[35],4 µg/mL
same,MIC,[36],8 µg/mL
same,MIC,[37],8 µg/mL
same,MIC,[38],4 µg/mL
same,MIC,[39],8 µg/mL
same,MIC,[40],4 µg/mL
same,MIC,[41],8 µg/mL
same,MIC,[42],8 µg/mL
same,MIC,[43],8 µg/mL
same,MIC,[44],8 µg/mL
same,MIC,[45],> 256 µg/mL
same,MIC,[46],> 256 µg/mL

# From ChEMBL document CHEMBL2380298, “Synthesis and antimicrobial activity of novel amphiphilic aromatic amino alcohols” (2013)
